In brackets after ≈: the same amount, converted by molar mass.
Assays:
Plasmodium falciparum [1] = experiment: Antimalarial activity against chloroquine-resistant Plasmodium falciparum FcB1; type: functional, organism-based
Method in brief: (§1)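 Asexual P. falciparum kept continuously on human erythrocytes; modified semiautomated microdilution method. Serially diluted drug added to asynchronous cultures (0.5% parasitemia, 1% final hematocrit) for 24 h at 37 °C, then [3H]hypoxanthine added per well. Growth inhibition from incorporated radioactivity relative to drug-free control on the same plate; IC50 from concentration-response curve, mean of three independent experiments.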

Plasmodium falciparum [2] = experiment: Antimalarial activity against chloroquine-sensitive Plasmodium falciparum F32; type: functional, organism-based; method in brief: as §1
Aminopeptidase N [3] = target: T1, Aminopeptidase N (Plasmodium falciparum FcB1/Columbia, UniProt O96935); experiment: Inhibition of Plasmodium falciparum FcB1 M1 aminopeptidase
T1 sequence (O96935 whole entry): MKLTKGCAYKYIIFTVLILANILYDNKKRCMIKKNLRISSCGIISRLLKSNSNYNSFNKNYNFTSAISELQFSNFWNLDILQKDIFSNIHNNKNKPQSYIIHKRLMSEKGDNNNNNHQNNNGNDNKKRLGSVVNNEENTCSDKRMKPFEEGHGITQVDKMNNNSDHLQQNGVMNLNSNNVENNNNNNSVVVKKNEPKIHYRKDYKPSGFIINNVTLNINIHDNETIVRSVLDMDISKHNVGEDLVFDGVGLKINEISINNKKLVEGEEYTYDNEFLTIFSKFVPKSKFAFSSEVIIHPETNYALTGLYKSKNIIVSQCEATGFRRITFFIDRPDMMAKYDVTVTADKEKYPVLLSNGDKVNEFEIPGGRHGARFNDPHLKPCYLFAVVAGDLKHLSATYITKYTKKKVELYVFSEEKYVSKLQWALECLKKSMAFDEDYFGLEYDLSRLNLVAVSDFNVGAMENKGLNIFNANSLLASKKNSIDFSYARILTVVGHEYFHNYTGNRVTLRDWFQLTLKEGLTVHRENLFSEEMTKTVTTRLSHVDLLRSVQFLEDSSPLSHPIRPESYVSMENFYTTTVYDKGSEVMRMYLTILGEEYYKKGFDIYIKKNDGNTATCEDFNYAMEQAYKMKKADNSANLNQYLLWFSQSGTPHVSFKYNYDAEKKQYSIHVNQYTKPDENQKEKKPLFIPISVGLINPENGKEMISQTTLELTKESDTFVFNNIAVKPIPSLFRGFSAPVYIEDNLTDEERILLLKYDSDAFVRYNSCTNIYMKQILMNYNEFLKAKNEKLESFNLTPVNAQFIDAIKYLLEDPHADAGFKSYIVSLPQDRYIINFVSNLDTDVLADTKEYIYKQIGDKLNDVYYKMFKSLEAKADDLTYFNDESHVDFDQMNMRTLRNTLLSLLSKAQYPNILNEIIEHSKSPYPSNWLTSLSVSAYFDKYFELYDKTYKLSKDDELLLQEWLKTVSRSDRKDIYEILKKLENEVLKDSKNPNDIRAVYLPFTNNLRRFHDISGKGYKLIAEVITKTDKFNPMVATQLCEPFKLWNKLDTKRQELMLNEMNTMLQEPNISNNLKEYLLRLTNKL
Method in brief: (§2)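 Native enzyme purified from P. falciparum FcB1, diluted 10-fold in 25 mM Tris-HCl pH 7.4. Preincubated with inhibitor for 10 min at room temperature, then Leu-pNA substrate added (0.3 mM stock, Km 0.099 mM). Kinetics followed at 405 nm at room temperature. Initial velocities normalized to a no-inhibitor control. Single-point screen at 10 µM; IC50 from velocity versus inhibitor concentration curves. Bestatin used as reference.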

[4] = Solubility at pH 7.4; type: physicochemical; details: buffer
Method in brief: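 10 mM DMSO stock diluted 50-fold into PBS pH 7.4 or MeOH. Shaken for 24 h at room temperature, centrifuged and filtered at 0.45 µm. Analysed by LC-MS-MS; solubility taken as the PBS/MeOH mass-signal area ratio.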

[5] = Distribution coefficient, log D at pH 7.4; type: physicochemical; details: octanol/water
Method in brief: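 10 mM DMSO stock added to 1:1 octanol/PBS pH 7.4 and shaken for 2 h at room temperature. Phases separated and each quantified by LC-MS-MS. Log D taken as the log of the octanol/PBS concentration ratio from mass signals.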

Aminopeptidase N [6] = target: T2, Aminopeptidase N (Sus scrofa, UniProt P15145); experiment: Inhibition of pig kidney microsomal APN
T2 sequence (P15145 whole entry): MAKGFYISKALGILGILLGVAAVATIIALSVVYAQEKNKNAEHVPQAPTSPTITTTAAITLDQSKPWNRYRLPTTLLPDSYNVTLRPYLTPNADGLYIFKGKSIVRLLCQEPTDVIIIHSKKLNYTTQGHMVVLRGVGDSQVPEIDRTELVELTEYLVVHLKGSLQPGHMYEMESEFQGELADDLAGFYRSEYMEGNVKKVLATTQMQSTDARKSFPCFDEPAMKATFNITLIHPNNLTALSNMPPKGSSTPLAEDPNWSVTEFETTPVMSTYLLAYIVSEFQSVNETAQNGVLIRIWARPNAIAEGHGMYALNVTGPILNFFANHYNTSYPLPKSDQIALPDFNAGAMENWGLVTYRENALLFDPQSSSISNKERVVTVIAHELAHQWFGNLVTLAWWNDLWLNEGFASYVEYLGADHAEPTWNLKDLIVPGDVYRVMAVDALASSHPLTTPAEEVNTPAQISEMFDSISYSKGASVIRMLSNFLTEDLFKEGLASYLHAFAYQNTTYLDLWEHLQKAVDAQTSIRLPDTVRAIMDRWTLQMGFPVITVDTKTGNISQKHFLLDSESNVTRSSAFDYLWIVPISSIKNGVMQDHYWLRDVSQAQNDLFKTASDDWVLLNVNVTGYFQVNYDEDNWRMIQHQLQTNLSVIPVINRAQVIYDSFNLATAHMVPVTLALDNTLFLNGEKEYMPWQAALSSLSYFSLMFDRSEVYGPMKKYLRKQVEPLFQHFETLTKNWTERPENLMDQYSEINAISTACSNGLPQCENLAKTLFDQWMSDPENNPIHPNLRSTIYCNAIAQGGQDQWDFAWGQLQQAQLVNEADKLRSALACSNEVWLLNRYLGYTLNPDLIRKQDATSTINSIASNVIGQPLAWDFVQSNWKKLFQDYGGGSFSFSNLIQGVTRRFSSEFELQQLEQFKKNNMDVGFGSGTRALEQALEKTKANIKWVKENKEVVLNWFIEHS
Method in brief: (§3)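 Porcine kidney microsomal APN (ammonium sulfate suspension) diluted 600-fold in 25 mM Tris-HCl pH 7.4. Preincubated with inhibitor for 10 min at room temperature, then Leu-pNA added (0.3 mM stock). Hydrolysis followed at 405 nm at room temperature. Rates normalized to a no-inhibitor control. Single point at 10 µM; IC50 from concentration-velocity curves. Bestatin used as reference.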

[7] = Stability in Zucker FA/FA rat plasma at 37degC; type: ADME, organism-based; details: read-out: Stability (converted)
Method in brief: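 Compound at 100 µM final in male Zucker FA/FA rat plasma, stirred at 37 °C. Samples taken from 0 to 96 h, acidified with 0.14 M phosphoric acid and spiked with internal standard. Extracted three times with AcOEt and quantified by LC-MS-MS (MRM). Half-life derived.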

[8] = Selectivity ratio, IC50 for pig APN /IC50 for Plasmodium falciparum FcB1 M1
Method in brief: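 Ratio of IC50 values (APN/PfA-M1) from two parallel assays: native PfA-M1 purified from P. falciparum FcB1 (diluted 10-fold) and porcine kidney microsomal APN (diluted 600-fold), both in 25 mM Tris-HCl pH 7.4. Enzyme was preincubated 10 min at room temperature with inhibitor, then Leu-pNA added (0.3 mM solution). Kinetics were read at 405 nm, initial velocities normalized to no-inhibitor controls, and IC50 was taken from velocity–concentration plots.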

[9] = target: T3, Aminopeptidase N (Sus scrofa) (UniProt P15145); experiment: Inhibition of pig kidney microsomal APN at 10 uM; method in brief: as §3
T3 sequence (whole entry): T2 sequence (P15145 whole entry)

[10] = target: T4, Aminopeptidase N (Plasmodium falciparum FcB1/Columbia) (UniProt O96935); experiment: Inhibition of Plasmodium falciparum FcB1 M1 aminopeptidase at 10 uM; method in brief: as §2
T4 sequence (whole entry): T1 sequence (O96935 whole entry)

## O=C(NO)/C(=C\c1ccccc1)C(=O)NCc1ccc(F)cc1
Plasmodium falciparum [1]
  IC50: 24 µM
Plasmodium falciparum [2]
  IC50: 13 µM
Aminopeptidase N [3]
  IC50: 0.006 µM
[4]
  solubility: 198 µM (≈ 62.2 µg/mL)
[5]
  logD: 1.1
Aminopeptidase N [6]
  IC50: 1.37 µM
[7]
  half-life: 22 h
[8]
  Ratio IC50: 229

## O=C(NO)C(Cc1ccccc1)C(=O)NCc1ccc(F)cc1 (stereo not drawn)
[9]
  inhibition: 72%
Plasmodium falciparum [1]
  IC50: 59 µM
Plasmodium falciparum [2]
  IC50: 57 µM
Aminopeptidase N [3]
  IC50: 0.027 µM
[4]
  solubility: > 200 µM
[5]
  logD: 1.2
Aminopeptidase N [6]
  IC50: 3.62 µM
[7]
  half-life: 0.75 h
[8]
  Ratio IC50: 134
[10]
  inhibition: 91%

— ChEMBL document CHEMBL1142961, “Novel selective inhibitors of the zinc plasmodial aminopeptidase PfA-M1 as potential antimalarial agents” (J Med Chem, 2007)
